Laboratory results: ChEMBL document CHEMBL1148788 (J Med Chem, 2007)
“And” between values parts separate entries of the source, which are not always exact repeats. Identical values can stand only once. The source made the active and inactive calls. The calls are words filed in the database; no cut-off is given here.

What was measured:
[1] = Displacement of [3H]methyllycaconitine from chimeric alpha-7nAChR D197A mutant/5HT3A receptor in tsA201 cells; type: cell-based, Homo sapiens
Method in brief: (§1)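 tsA-201 cells transiently transfected with 4 µg WT or mutant α7/5-HT3A chimera and assayed 2 days later. Membranes washed twice at 50000g in 50 mM Tris-HCl pH 7.2. Incubated with 0.5 nM [3H]MLA and compound for 2.5 h at room temperature with shaking; nonspecific binding with 5 mM (S)-nicotine. PEI-soaked GF/C filtration, scintillation counting. Ki derived; duplicate, 3–7 experiments.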

tsA201 [2] = experiment: Displacement of [3H]methyllycaconitine from chimeric alpha-7nAChR W55A/Y195A mutant /5HT3A receptor in tsA201 cells; type: cell-based; details: Homo sapiens; method in brief: as §1
[3] = Displacement of [3H]methyllycaconitine from chimeric alpha-7nAChR K145R mutant /5HT3A receptor in tsA201 cells; type: cell-based, Homo sapiens; method in brief: as §1
[4] = Antagonist activity at human alpha7nAChR Y93A mutant co-expressed with human Ric3 in tsA201 cells by FMP assay; type: functional, cell-based
[5] = Antagonist activity at human alpha7 nAChR W149Y mutant co-expressed with human Ric3 in tsA201 cells by FMP assay; type: functional, cell-based
[6] = Antagonist activity at human alpha-7 nAChR Y188A mutant coexpressed with human Ric3 in tsA201 cells by FMP assay; type: functional, cell-based
[7] = Antagonist activity at human alpha-7 nAChR Y195A mutant coexpressed with human Ric3 in tsA201 cells by FMP assay; type: functional, cell-based
[8] = biological target: Neuronal acetylcholine receptor; alpha4/beta2 (Rattus norvegicus, UniProt P09483+P12390); experiment: Displacement of [3H]epibatidine from rat recombinant alpha-4-beta-2 nAChR in HEK293 cell line; type: cell-based
Sequence of Neuronal acetylcholine receptor; alpha4/beta2 (P09483 whole entry): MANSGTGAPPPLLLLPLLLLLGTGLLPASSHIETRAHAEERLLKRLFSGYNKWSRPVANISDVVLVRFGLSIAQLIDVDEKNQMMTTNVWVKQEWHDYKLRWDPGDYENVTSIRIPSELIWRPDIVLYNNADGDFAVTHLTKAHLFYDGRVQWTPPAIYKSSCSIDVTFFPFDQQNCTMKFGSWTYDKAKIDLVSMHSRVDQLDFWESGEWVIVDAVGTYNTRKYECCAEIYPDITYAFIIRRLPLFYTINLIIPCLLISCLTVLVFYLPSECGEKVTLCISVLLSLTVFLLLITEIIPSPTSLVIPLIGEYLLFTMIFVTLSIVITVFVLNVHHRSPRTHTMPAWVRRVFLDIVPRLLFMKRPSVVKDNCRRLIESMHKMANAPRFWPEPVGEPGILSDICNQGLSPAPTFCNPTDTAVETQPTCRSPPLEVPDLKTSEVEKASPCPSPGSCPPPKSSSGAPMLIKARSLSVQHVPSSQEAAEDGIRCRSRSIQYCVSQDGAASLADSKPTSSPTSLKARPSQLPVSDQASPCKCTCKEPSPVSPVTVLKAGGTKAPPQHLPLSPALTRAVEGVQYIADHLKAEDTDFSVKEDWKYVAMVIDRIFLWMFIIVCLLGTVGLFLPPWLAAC
Sequence of Neuronal acetylcholine receptor; alpha4/beta2 (P12390 whole entry): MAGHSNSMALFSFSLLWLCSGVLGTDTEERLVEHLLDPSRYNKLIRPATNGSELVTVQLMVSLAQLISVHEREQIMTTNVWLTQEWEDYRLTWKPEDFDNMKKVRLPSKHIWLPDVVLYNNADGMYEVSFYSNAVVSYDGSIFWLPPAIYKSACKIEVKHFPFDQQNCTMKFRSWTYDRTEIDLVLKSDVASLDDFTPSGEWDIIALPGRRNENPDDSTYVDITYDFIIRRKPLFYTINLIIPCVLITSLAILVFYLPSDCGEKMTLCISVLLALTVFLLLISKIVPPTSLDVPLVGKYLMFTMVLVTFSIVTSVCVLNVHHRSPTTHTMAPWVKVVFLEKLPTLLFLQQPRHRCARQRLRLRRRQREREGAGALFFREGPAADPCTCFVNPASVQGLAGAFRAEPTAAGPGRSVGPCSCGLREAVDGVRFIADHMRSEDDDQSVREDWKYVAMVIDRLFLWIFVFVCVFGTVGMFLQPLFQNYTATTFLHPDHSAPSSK

[9] = biological target: T1, Neuronal acetylcholine receptor; alpha3/beta4 (Rattus norvegicus, UniProt P04757+P12392); experiment: Displacement of [3H]epibatidine from recombinant rat alpha-3-beta-4 nAChr in HEK293 cell line; type: cell-based
T1 sequence (P04757 whole entry): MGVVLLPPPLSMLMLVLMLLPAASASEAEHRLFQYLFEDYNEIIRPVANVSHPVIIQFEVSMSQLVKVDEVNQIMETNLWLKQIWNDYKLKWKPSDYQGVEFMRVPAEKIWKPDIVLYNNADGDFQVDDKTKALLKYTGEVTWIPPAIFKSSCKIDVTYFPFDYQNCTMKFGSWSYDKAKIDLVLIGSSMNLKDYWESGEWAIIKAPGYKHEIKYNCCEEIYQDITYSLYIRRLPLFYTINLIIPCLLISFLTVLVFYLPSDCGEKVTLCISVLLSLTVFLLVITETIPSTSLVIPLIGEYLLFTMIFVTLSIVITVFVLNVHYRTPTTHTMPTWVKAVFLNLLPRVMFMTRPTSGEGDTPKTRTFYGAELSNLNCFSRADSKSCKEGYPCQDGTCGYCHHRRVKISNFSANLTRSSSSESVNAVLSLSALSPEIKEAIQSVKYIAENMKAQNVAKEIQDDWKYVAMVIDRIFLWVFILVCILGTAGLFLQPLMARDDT
T1 sequence (P12392 whole entry): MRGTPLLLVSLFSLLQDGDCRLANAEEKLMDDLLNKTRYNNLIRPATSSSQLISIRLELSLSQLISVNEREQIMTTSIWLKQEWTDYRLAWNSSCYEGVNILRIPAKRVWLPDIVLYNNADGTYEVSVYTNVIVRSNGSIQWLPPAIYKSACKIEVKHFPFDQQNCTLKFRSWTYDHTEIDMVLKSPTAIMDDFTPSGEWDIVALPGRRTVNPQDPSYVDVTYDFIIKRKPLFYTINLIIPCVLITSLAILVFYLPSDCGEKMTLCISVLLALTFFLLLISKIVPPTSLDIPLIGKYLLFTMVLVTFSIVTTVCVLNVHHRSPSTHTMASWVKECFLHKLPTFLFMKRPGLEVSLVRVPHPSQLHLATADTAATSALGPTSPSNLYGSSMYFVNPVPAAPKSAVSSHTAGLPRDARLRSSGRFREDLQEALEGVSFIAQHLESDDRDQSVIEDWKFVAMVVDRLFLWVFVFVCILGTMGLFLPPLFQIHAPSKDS

[10] = biological target: Neuronal acetylcholine receptor; alpha4/beta4 (Rattus norvegicus, UniProt P09483+P12392); experiment: Displacement of [3H]epibatidine from recombinant rat alpha-4-beta-4 nAChr in HEK293 cell line; type: cell-based
Sequence of Neuronal acetylcholine receptor; alpha4/beta4 (P09483 whole entry): as the sequence (P09483 whole entry) above
Sequence of Neuronal acetylcholine receptor; alpha4/beta4 (P12392 whole entry): as the sequence (P12392 whole entry) above

[11] = biological target: T2, Neuronal acetylcholine receptor subunit alpha-7 (Homo sapiens, UniProt P36544); experiment: Displacement of [3H]methyllycaconitine from human alpha-7 in tsA201 cells coexpressed with 5HT3A receptor; type: cell-based
Target sequence in this assay (P36544 whole entry): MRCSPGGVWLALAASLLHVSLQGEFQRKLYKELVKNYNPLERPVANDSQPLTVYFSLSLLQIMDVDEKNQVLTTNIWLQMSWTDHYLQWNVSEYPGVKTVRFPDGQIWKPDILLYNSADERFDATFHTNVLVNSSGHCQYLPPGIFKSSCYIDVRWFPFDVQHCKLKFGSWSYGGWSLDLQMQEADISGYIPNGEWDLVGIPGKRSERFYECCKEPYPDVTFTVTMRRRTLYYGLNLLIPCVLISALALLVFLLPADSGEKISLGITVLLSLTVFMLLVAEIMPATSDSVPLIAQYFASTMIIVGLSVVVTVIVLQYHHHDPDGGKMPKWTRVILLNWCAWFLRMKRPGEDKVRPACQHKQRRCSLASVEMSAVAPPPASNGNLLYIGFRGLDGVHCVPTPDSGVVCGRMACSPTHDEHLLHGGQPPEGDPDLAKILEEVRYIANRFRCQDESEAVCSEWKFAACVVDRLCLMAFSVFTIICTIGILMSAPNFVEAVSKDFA

[12] = biological target: T2, Neuronal acetylcholine receptor subunit alpha-7; experiment: Displacement of [3H]methyllycaconitine from alpha7 nAChR in tsA201 cells co-expressed with Ric3; type: cell-based
Target sequence in this assay (P36544 whole entry): as above

[13] = biological target: T3, 5-hydroxytryptamine receptor 3A (Homo sapiens, UniProt P46098); experiment: Displacement of [3H]GR65630 from human 5HT3A receptor in HEK293 cells; type: cell-based
T3 sequence (P46098 whole entry): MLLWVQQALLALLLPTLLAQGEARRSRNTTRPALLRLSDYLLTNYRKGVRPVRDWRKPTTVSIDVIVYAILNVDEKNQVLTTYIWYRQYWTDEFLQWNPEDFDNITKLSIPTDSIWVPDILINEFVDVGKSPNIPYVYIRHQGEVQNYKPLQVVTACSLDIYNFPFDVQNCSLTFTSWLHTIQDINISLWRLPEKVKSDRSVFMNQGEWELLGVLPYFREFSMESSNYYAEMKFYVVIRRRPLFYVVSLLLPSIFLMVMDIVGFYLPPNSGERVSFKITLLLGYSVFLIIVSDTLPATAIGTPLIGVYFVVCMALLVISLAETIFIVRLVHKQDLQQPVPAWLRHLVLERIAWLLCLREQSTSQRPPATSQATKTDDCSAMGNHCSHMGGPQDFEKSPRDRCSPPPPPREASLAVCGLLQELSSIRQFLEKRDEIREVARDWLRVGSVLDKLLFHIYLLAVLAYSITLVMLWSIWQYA

[14] = biological target: T2, Neuronal acetylcholine receptor subunit alpha-7; experiment: Antagonist activity at human alpha-7 nAChR in tsA201 cells coexpressed with Ric3 by FMP assay; type: functional, cell-based
Target sequence in this assay (P36544 whole entry): as the sequence (P36544 whole entry) above

[15] = biological target: T1, Neuronal acetylcholine receptor; alpha3/beta4; experiment: Antagonist activity at rat alpha3beta4 nAChR expressed in HEK293 cells by FMP assay; type: functional, cell-based, Homo sapiens; details: read-out: IC50
[16] = biological target: T3, 5-hydroxytryptamine receptor 3A; experiment: Antagonist activity at human 5HT3A receptor expressed in HEK293 cells by FMP assay; type: functional, cell-based; details: read-out: IC50
cells = type: functional, cell-based; details: Homo sapiens, HEK293
[17] = biological target: T4, Glycine receptor subunit alpha-1 (Homo sapiens, UniProt P23415); experiment: Antagonist activity at human glycine alpha-1 receptor in HEK293 cells by FMP assay; type: functional, cell-based
T4 sequence (P23415 whole entry): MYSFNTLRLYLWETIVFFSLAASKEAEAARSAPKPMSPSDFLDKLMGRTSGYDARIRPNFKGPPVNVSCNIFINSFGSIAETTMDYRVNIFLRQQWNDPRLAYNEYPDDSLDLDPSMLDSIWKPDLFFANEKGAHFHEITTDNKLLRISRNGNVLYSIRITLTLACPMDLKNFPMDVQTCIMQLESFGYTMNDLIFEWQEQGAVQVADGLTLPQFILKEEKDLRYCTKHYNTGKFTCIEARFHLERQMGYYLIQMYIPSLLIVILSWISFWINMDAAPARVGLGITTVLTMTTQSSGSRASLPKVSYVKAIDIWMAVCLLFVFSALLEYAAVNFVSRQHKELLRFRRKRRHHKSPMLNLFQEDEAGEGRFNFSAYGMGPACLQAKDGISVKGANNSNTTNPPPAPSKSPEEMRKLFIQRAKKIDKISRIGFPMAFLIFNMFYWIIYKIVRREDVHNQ

[18] = biological target: T2, Neuronal acetylcholine receptor subunit alpha-7; experiment: Displacement of [3H]methyllycaconitine from chimeric alpha7nAChR/5HT3A in tsA201 cells; type: cell-based
Target sequence in this assay (P36544 23-502 limits assumed): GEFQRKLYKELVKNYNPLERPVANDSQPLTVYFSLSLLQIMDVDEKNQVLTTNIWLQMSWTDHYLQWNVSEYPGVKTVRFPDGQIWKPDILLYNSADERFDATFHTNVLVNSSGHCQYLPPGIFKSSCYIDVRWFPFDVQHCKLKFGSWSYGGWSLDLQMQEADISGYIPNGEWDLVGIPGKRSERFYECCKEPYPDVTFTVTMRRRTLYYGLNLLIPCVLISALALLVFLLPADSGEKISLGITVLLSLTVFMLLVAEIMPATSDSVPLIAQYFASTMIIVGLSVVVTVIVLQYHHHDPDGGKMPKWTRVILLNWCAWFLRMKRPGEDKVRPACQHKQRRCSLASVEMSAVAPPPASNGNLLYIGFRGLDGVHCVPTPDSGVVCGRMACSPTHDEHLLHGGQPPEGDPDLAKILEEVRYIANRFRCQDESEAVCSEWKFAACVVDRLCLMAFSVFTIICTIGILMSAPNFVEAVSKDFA

[19] = Displacement of [3H]methyllycaconitine from chimeric alpha-7nAChR W55A mutant /5HT3A receptor in tsA201 cells; type: cell-based, Homo sapiens; method in brief: as §1
[20] = Displacement of [3H]methyllycaconitine from chimeric alpha7nAChR W55Y mutant/5HT3A receptor in tsA201 cells; type: cell-based, Homo sapiens; method in brief: as §1
[21] = Displacement of [3H]methyllycaconitine from chimeric alpha7nAChR R79A mutant/5HT3A receptor R79A mutant in tsA201 cells; type: cell-based, Homo sapiens; method in brief: as §1
tsA201 [22] = experiment: Displacement of [3H]methyllycaconitine from chimeric alpha-7nAChR Y93A mutant/5HT3A receptor in tsA201 cells; type: cell-based; details: Homo sapiens; method in brief: as §1
[23] = Displacement of [3H]methyllycaconitine from chimeric alpha-7nAChR N107A mutant/5HT3A receptor in tsA201 cells; type: cell-based, Homo sapiens; method in brief: as §1
[24] = Displacement of [3H]methyllycaconitine from chimeric alpha7nAChR K145A mutant/5HT3A receptor in tsA201 cells; type: cell-based, Homo sapiens; method in brief: as §1
[25] = Displacement of [3H]methyllycaconitine from chimeric alpha-7nAChR S148A mutant /5HT3A receptor in tsA201 cells; type: cell-based, Homo sapiens; method in brief: as §1
tsA201 [26] = experiment: Displacement of [3H]methyllycaconitine from chimeric alpha-7nAChR W149A mutant/5HT3A receptor in tsA201 cells; type: cell-based; details: Homo sapiens; method in brief: as §1
tsA201 [27] = experiment: Displacement of [3H]methyllycaconitine from chimeric alpha-7nAChR W149Y mutant/5HT3A receptor W149Y mutant in tsA201 cells; type: cell-based; details: Homo sapiens; method in brief: as §1
[28] = Displacement of [3H]methyllycaconitine from chimeric alpha-7nAChR S150A mutant/5HT3A receptor in tsA201 cells; type: cell-based, Homo sapiens; method in brief: as §1
[29] = Displacement of [3H]methyllycaconitine from chimeric alpha-7nAChR Y168A mutant/5HT3A receptor in tsA201 cells; type: cell-based, Homo sapiens; method in brief: as §1
tsA201 [30] = experiment: Displacement of [3H]methyllycaconitine from chimeric alpha-7nAChR Y188A mutant/5-HT3A receptor in tsA201 cells; type: cell-based; details: Homo sapiens; method in brief: as §1
[31] = Displacement of [3H]methyllycaconitine from chimeric alpha7nAChR Y195A mutant/5HT3A receptor in tsA201 cells; type: cell-based, Homo sapiens; method in brief: as §1
[32] = Displacement of [3H]methyllycaconitine from chimeric alpha-7nAChR Y195F mutant/5HT3A receptor in tsA201 cells; type: cell-based, Homo sapiens; method in brief: as §1
[33] = biological target: T2, Neuronal acetylcholine receptor subunit alpha-7
Target sequence in this assay (P36544 whole entry): as the sequence (P36544 whole entry) above

Compound: C[N+]12CC[C@@H]3[C@@H]4[C@@H]5[C@@H](OCC=C(C1)[C@@H]5C[C@@H]32)N1c2ccccc2[C@@]23CC[N+]5(C)CC6=CCO[C@H]([C@@H]([C@H]12)[C@H]6C[C@@H]35)N4c1ccccc1.[I-].[I-] (stereo partly drawn)
- Ki [1]: 550 nM
- pKi [1]: 6.26
- Activity (tsA201 [2]): inactive
- Ki [3]: 430 nM
- pKi [3]: 6.37
- IC50 ([4]; read-out: IC50): 1300 nM
- IC50 ([4]; read-out: pIC50 (converted)): 1320 nM
- IC50 ([5]; read-out: IC50): 2700 nM
- IC50 ([5]; read-out: pIC50 (converted)): 2690 nM
- IC50 ([6]; read-out: IC50): 2500 nM
- IC50 ([6]; read-out: pIC50 (converted)): 2450 nM
- IC50 ([7]; read-out: IC50): 7100 nM
- IC50 ([7]; read-out: pIC50 (converted)): 7080 nM
- pKi ([8]; hek293): < 4
- Ki ([8]; read-out: Ki): > 100000 nM
- Ki [9]: 30000 nM
- Ki [10]: > 100000 nM
- pKi ([10]; hek293): < 4
- Ki ([11]; read-out: Ki): 300 nM
- Ki ([11]; read-out: pKi (converted)): 316 nM
- Ki ([12]; read-out: Ki): 210 nM
- Ki ([12]; read-out: pKi (converted)): 200 nM
- Ki [13]: 11000 nM
- IC50 ([14]; read-out: IC50): 1500 nM
- IC50 ([14]; read-out: pIC50 (converted)): 1480 nM
- IC50 [15]: 30000 nM
- IC50 [16]: 30000 nM
- IC50 (cells; read-out: IC50): > 100000 nM
- IC50 (cells; read-out: pIC50 (converted)): > 100000 nM
- IC50 [17]: > 100000 nM
- pIC50 ([17]; hek293): < 4
- Ki [18]: 330 nM
- pKi [18]: 6.48
- Ki [19]: 850 nM
- pKi [19]: 6.07
- Ki [20]: 300 nM
- pKi [20]: 6.53
- Ki [21]: 660 nM
- pKi [21]: 6.18
- Activity (tsA201 [22]): inactive
- Ki [23]: 330 nM
- pKi [23]: 6.48
- Ki [24]: 250 nM
- pKi [24]: 6.6
- Ki [25]: 790 nM
- pKi [25]: 6.1
- Activity (tsA201 [26]): inactive
- Activity (tsA201 [27]): inactive
- Ki [28]: 500 nM
- pKi [28]: 6.3
- Ki [29]: 310 nM
- pKi [29]: 6.51
- Activity (tsA201 [30]): inactive
- Ki [31]: 2900 nM
- pKi [31]: 5.54
- Ki [32]: 390 nM
- pKi [32]: 6.41
- IC50 [33]: 1500 nM and 1510 nM
